Only some compounds are listed: those with a hit (about 10% of all), similar ones and a draw of the others.
WT yeast gro inh – growth inhibition of WT yeast, mitochondrial fusion screen; inhibition, % at 10 µM; 2.1% of 190,000 active; AID 1362; mitochondrial fusion phenotypic screen, WT strain; in the data active means inhibition above about 58%; tested in S. cerevisiae
Lmaj promast – reduces viability of Leishmania major promastigotes. resazurin fluorescence viability. inhibition, % at 10 µM. 9% of 200,000 active; in the data active means inhibition above about 50%;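 further: promastigotes grown with compound for 44 hours at 28 °C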
PMI act – activators of human phosphomannose isomerase; P34949; purified human PMI, coupled resazurin fluorescence, 20 min; hits give high values; 1 = vehicle control, 0 substrate-free wells; activation factor at 20 µM; 0.005% of 190,000 active;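 active means activation factor of 2 or more at 20 µM, relative to plate controls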
Target sequence (P34949 whole entry, looked up): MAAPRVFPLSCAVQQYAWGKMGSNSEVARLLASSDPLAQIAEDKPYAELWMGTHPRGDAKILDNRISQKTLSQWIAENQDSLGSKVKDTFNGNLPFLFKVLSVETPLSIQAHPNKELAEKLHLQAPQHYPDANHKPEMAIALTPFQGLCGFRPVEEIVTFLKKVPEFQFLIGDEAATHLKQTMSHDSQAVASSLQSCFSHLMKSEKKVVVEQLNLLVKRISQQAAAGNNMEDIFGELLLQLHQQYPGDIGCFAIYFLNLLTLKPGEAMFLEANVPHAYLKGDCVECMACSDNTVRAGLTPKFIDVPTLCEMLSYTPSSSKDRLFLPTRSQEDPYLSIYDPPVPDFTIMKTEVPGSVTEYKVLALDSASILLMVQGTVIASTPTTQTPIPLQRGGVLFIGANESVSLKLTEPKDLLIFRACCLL
PMI act satM6P – activators of human phosphomannose isomerase at near-saturating mannose 6-phosphate. P34949. coupled PMI enzyme assay, resazurin fluorescence, 20 min; hits give high values; 1 = untreated enzyme, 0 = substrate-free blank. activation factor at 20 µM. 0.34% of 190,000 active. AID 1216;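 active means activation factor of 2 or more at 20 µM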
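test system = human PMI in coupled enzyme assay | medium = HEPES-buffered pH 7.4 with magnesium and detergent | also added = 1.0 mM mannose-6-phosphate substrate with 0.22 mM NADP+ | compound = 20 µM single dose | times = 20 min incubation at room temperature | measured by = resorufin fluorescence (Ex 544/Em 590 nm) from resazurin via diaphorase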
Diaph act CS – diaphorase activation or chemical reduction counter-screen; Diaphorase/resazurin coupled assay, resorufin fluorescence, 16 min; hits give high values; 1 = vehicle wells, 0 = NADH-free wells; activation factor at 20 µM; 0.005% of 190,000 active;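 active means diaphorase activity raised at least twofold by the compound at 20 µM; inactive means activation factor below 2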
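Assay system: Purified diaphorase enzyme from Clostridium kluyveri | Amount: Enzyme 0.07 U/mL final | Dosing: Compound 20 µM once, DMSO 1% | Timing: 16 min reaction at room temperature | Detection: Fluorescence, excitation 544 nm and emission 590 nm | Evaluation: Higher resorufin formation from activation or reduction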
Each line names hits and unclear results; the compound was inactive in the other large screens.

CCCN(CCC)S(=O)(=O)c1ccc(C(=O)Nc2nc(-c3ccccc3)c(C(=O)OCC)s2)cc1	none
CCOc1ccc(-n2c(-c3ccc(Cl)cc3)c[n+]3c2SCC3)cc1	Lmaj promast 100.2
COc1ccccc1NC(=O)Cn1nnc(-c2ccccc2NS(=O)(=O)c2ccccc2)n1	Lmaj promast 51.2
Cc1ccc2c(CSc3nncn3C)cc(=O)oc2c1C	none
CCOC(=O)C1=C(C)N=C2SCCC(=O)N2C1c1sccc1C (centres undefined)	WT yeast gro inh 64.7
C=CCSc1nc2c(c(C3CC=CCC3)c1C#N)CCC2 (centres undefined)	WT yeast gro inh 61
COCCNC(=O)CSc1nnc(-c2ccccc2F)n1Cc1ccccc1	none
CCOC(=O)N1CCN(S(=O)(=O)c2ccc(C(=O)Nc3nnc(C)o3)cc2)CC1	none
O=C1Nc2ccccc2OCc2c1cccc2[N+](=O)[O-]	none
CCOC(=O)C1=C(C)N=C2SC=C(C)N2C1c1ccc(OC)cc1 (centres undefined)	none
Cc1nc(N2CCCCC2)c2c(-c3cccs3)csc2n1	WT yeast gro inh 69
CCC(C)c1ccccc1NC(=O)COC(=O)C1=COCCO1 (centres undefined)	none
O=C(CCl)N1c2ccccc2OCC1c1ccccc1 (centres undefined)	Lmaj promast 57
Cc1nn(Cc2ccccc2)c2c1C(c1ccc(Cl)cc1)C(C#N)=C(N)O2 (centres undefined)	Lmaj promast 85
CC1CCN(S(=O)(=O)c2ccc(Oc3ccc([N+](=O)[O-])cc3)cc2)CC1	WT yeast gro inh 61
CC/C(=N/Nc1cccc(C)c1)c1cnnc(SC)n1	PMI act satM6P 2.3
Cn1c(=O)c2c(nc(SCC(=O)O)n2Cc2cc3c(cc2Cl)OCO3)n(C)c1=O	none
Cc1cc(Cl)c(OCCCn2cncn2)c(Br)c1	none
O=S(=O)(/N=C(/Nc1ccc(F)cc1F)c1ccccc1)c1ccccc1	none
CC(C)CC(=O)NC(NC(=S)Nc1cccc2cccnc12)C(Cl)(Cl)Cl (centres undefined)	Lmaj promast 52
Cc1ccc(C2CC(=O)C=C(Nc3ccc(Cl)cc3)C2)cc1 (centres undefined)	none
CCCc1nc(N2CCOCC2)c2sc(=S)n(-c3ccccc3)c2n1	none
COCCCNC(=O)CN1C(=O)/C(=C\c2ccc(C)cc2)Sc2ccccc21	none
S=C(NC1CCCCC1)NC1CC2CCC(C1)N2Cc1ccccc1 (centres undefined)	Lmaj promast 90 (no result: PMI act, PMI act satM6P, Diaph act CS)
CCOC(=O)c1cnc(-n2nc(C)cc2C)nc1Nc1ccccc1OC	none
CCC(C)(C)NC(=O)CN(Cc1cccs1)C(=O)C(=O)Nc1ccc2c(c1)OCCO2	none
Cc1ccccc1OCC(=O)N/N=C/c1ccc([N+](=O)[O-])o1	Lmaj promast 98
N=C1SCC(=O)N1c1ncc(Cc2ccc(F)cc2)s1	none (no result: PMI act, PMI act satM6P, Diaph act CS)
O=C1CCCN1CCCNc1ncnc2c1[nH]c1ccc(Cl)cc12	none
N#CC1=C(N)Oc2n[nH]c(-c3ccccc3)c2C1c1cccnc1 (centres undefined)	none
CCC(=O)/C=C1/Sc2ccccc2N1CC	none
CSCC[C@H](NC(=O)OC(C)(C)C)c1nnc(SCc2cccc(F)c2)o1	none
CCC(CC)C(=O)c1c[nH]c(C(=O)NCc2ccco2)c1	WT yeast gro inh 61.1
Cc1cc(C)cc(NC2=NCC(=O)N2Cc2ccccc2)c1	none
O=C(CN1C(=O)NC2(CCSC2)C1=O)N1CCN(c2ccc(F)cc2)CC1 (centres undefined)	PMI act satM6P 2.1 (no result: WT yeast gro inh)
COc1ccc(C(CC(=O)O)NC(=O)COc2cc(C)ccc2C)cc1OC (centres undefined)	none
CCc1ccc(-n2c(=O)c3c(C)c(C(=O)N(C)C)sc3n(CC(=O)NCc3ccco3)c2=O)cc1	none
O=C1OCC2=C1C(c1ccc(F)cc1)CC(=O)N2c1ccccc1 (centres undefined)	none
CN(/N=C/c1ccc(O)cc1O)c1nc(-c2ccccc2)cc(-c2ccccc2)n1	Lmaj promast 64
Cn1nnnc1SCC(=O)Nc1ccc(Oc2ccccc2)cc1	Lmaj promast 92.7
COc1ccc(-c2[nH]ncc2-c2cscn2)c(O)c1	none
CC(C)(C)NC(=O)C(c1c[nH]c2ccccc12)N(C(=O)Cn1nnc(-c2ccc(Cl)cc2)n1)c1ccccc1F (centres undefined)	Lmaj promast 51
CN(C)CC(O)CN1C(=O)N(CN2C(=O)N(CC(O)CN(C)C)C(=O)C2(C)C)C(C)(C)C1=O (centres undefined)	none
